Published values of several laboratories.
Compare with care: the assays were run in different laboratories.
mraY: mraY (Staphylococcus aureus, UniProt Q2FZ93)
FLT3 ITD: Receptor-type tyrosine-protein kinase FLT3 (FLT3, Homo sapiens, UniProt P36888, ITD)
TNKS2: Poly [ADP-ribose] polymerase tankyrase-2 (TNKS2, Homo sapiens, UniProt Q9H2K2)
TOP2A: DNA topoisomerase 2-alpha (TOP2A, Homo sapiens, UniProt P11388)
HTR2B: 5-hydroxytryptamine receptor 2B (HTR2B, Homo sapiens, UniProt P41595)

CCCCCCC#Cc1cncc(-c2nnc(SCc3cc([N+](=O)[O-])cc([N+](=O)[O-])c3)n2C2CCNCC2)c1 gave an IC50 of roughly 100000 nM (mraY; enzyme activity, inhibitor).
With O=C(NC1CCCCC1)c1ccc(-c2nc3ccc4[nH]ncc4c3c3c2CCCC3)cc1 the IC50 was greater than 1000 nM (FLT3 ITD; enzyme activity, inhibitor).
The IC50 of CC(C)(O)c1ccc(-c2nc3cc(NC(=O)c4ccc(-c5ccccc5)cc4)ccc3c(=O)[nH]2)cc1 is reported as 35 nM (TNKS2; enzyme activity, inhibitor).
The IC50 of CN(C)CCNC(=O)c1ccc(-c2nc3ccc4[nH]ncc4c3c3c2CCCCC3)cc1 is reported as 287 nM (Receptor-type tyrosine-protein kinase FLT3 (FLT3, Homo sapiens, UniProt P36888, F691L); enzyme activity, inhibitor).
The IC50 of CCCCCCC#Cc1cncc(-c2nnc(SCc3cc([N+](=O)[O-])cc([N+](=O)[O-])c3)n2CCOC2OC(CN)C(O)C2O)c1 (stereo not drawn) is reported as 78000 nM (mraY; enzyme activity, inhibitor).
The IC50 of CNc1cccc(Nc2nc(-c3ccncc3)nc3c2CNCC3)c1 is reported as 160000 nM (TOP2A; enzyme activity, inhibitor).
For Cc1n[nH]c2ccc3nc(-c4ccc(C(=O)NCCN(C)C)cc4F)c4c(c3c12)CCCCC4, the IC50 was 138 nM (Receptor-type tyrosine-protein kinase FLT3 (FLT3, Homo sapiens, UniProt P36888); enzyme activity, inhibitor).
CC(C)(O)c1ccc(-c2nc3cc(NC(=O)c4cnc(OCc5ccccc5)nc4)ccc3c(=O)[nH]2)cc1 has an IC50 of 16.3 nM (TNKS2; enzyme activity, inhibitor).
Cc1cc2c(cc1C)N[C@H](c1ccccc1)[C@@H](O)C(=O)N2 has an IC50 of 211 nM (Aurora kinase C (AURKC, Homo sapiens, UniProt Q9UQB9); enzyme activity, inhibitor, ELISA).
Fc1cccc(Nc2nc(-c3ccncc3)nc3c2CNCC3)c1 has an IC50 of 25000 nM (TOP2A; enzyme activity, inhibitor).
CN(C)CCNC(=O)c1ccc(-c2nc3ccc4[nH]ncc4c3c3c2CCCC3)c(F)c1 has an IC50 of 112 nM (FLT3 ITD; enzyme activity, inhibitor).
For Cc1cc(-c2ccccc2)nnc1NCCN1CCOCC1, the IC50 was 6200 nM (HTR2B; calcium signal, antagonist).
The IC50 of CNC(=O)c1ccc(C(=O)Nc2ccc3c(=O)[nH]c(-c4ccc(C(C)(C)O)cc4)nc3c2)cc1 is reported as 30.4 nM (TNKS2; enzyme activity, inhibitor).
Cc1n[nH]c2ccc3nc(-c4ccc(C(=O)NCCN(C)C)cc4)c4c(c3c12)CCCCC4 gave an IC50 of 34 nM (Receptor-type tyrosine-protein kinase FLT3 (FLT3, Homo sapiens, UniProt P36888, D835Y); enzyme activity, inhibitor).
The IC50 of CN1CCC(CNc2ccc3ncc(-c4cccc(OC(F)(F)F)c4)n3n2)CC1 is reported as 2810 nM (HTR2B; calcium signal, antagonist).
